Assay [1] in a line: Antiviral activity against Murine norovirus1 infected in […] cells assessed as inhibition of virus induced cytopathic effect after 48 hrs by CytoTox96 nonradioactive cytotoxicity assay. The conditions noted are these: Murine norovirus 1, 48 h.
A short description of assay [2]: Cytotoxicity against human HG23 cells by CytoTox96 nonradioactive cytotoxicity assay. The class given is functional. Summed up:
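HG23 cells (Huh-7 cells harbouring NV replicon) exposed to compound in serial dilution up to 100 µM; cytotoxicity read with a nonradioactive cytotoxicity kit; CC50 taken as concentration giving 50% cytotoxicity; at least two independent experiments.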

Assay [3] is described as follows: Inhibition of Norovirus 3C-like protease using Edans-DFHLQGP-Dabcyl fluorogenic substrate after 30 mins as substrate by FRET assay. Summed up: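 FRET assay with the fluorogenic substrate derived from NV polyprotein cleavage sites. Compounds tested up to 100 μM. IC50 from at least two independent experiments.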
Assay [4] concerns Norovirus. In words: Antiviral activity against Norovirus infected in human HG23 cells assessed as reduction in RNA levels after 48 hrs by RT-PCR. The class given is functional, cell-based. The conditions noted are these: for EC50 / EC90: HG23, 48 h. The method in brief:
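HG23 cells are Huh-7 cells carrying the NV replicon. Cells were seeded 1 day before treatment with compound (1.0–100 μM) for 48 h. Total RNA was extracted and norovirus and β-actin RNA measured by qRT-PCR. EC50/EC90 derived from % RNA reduction versus mock after β-actin normalization. At least two independent experiments; mean and standard deviation reported.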

On to `CC(C)(C)OC(=O)N[C@H]1CCC2=NN=C(CCCCNC(=O)CC[C@@H](C=O)NC(=O)[C@H](CC3CCCCC3)NC1=O)O2`, for which, in assay [1], the half-maximal effective concentration (EC50) stood at 10.9 µM. Moreover, the 50% cytotoxic concentration (CC50) in assay [2] was greater than 100 µM. Also, in assay [3], it took 18.5 µM to reach half-maximal inhibition (IC50). In addition, in assay [4], the Activity result was “Dose-dependent effect”, the concentration giving a half-maximal response (EC50) turned out to be 6.5 µM and the EC90 was 18.2 µM.
For `CC(C)C[C@@H]1NC(=O)[C@@H](NC(=O)OC(C)(C)C)CCC2=NN=C(CNC(=O)CC[C@@H](C=O)NC1=O)O2`, the half-maximal effective concentration (EC50) is greater than 100 µM in assay [1] and 18.1 µM in assay [4]. The CC50 in assay [2] was greater than 100 µM. Besides, 34.3 µM corresponded to half-maximal inhibition in assay [3] (IC50). For the same molecule, in assay [4], the EC90 was found to be 72.7 µM.
Turning to `CC(C)C[C@@H]1NC(=O)[C@@H](NC(=O)OC(C)(C)C)CCC2=NN=C(CCCNC(=O)CC[C@@H](C=O)NC1=O)O2`, the EC50 in assay [1] was 11.1 µM. For the same molecule, in assay [2], the CC50 is greater than 100 µM. Besides, half-maximal inhibition in assay [3] (IC50) was put at 21.3 µM. Moreover, in assay [4], the concentration for a half-maximal effect (EC50) stood at 5.9 µM and the EC90 was determined as 30.5 µM.
The like results for `CC(C)(C)OC(=O)N[C@H]1CCC2=NN=C(CCNC(=O)CC[C@@H](C=O)NC(=O)[C@H](CC3CCCCC3)NC1=O)O2` were, in that order, 19.9 µM, greater than 100 µM, 14.5 µM, 5.1 µM and 38.2 µM.
`CC(C)(C)OC(=O)N[C@H]1CCC2=NN=C(CCCNC(=O)CC[C@@H](C=O)NC(=O)[C@H](CC3CCCCC3)NC1=O)O2`: the values for the EC50 in assay [1] and in assay [4] were greater than 100 µM and 9.4 µM, respectively. In addition, the CC50 in assay [2] was greater than 100 µM. Besides, in assay [3], the half-inhibitory concentration (IC50) was found to be 45.1 µM. In assay [4], the EC90 amounted to 73.3 µM.
On to `CC(C)(C)OC(=O)N[C@H]1CCC2=NN=C(CCCCCNC(=O)CC[C@@H](C=O)NC(=O)[C@H](CC3CCCCC3)NC1=O)O2`, for which, in assay [1], the EC50 was greater than 100 µM. The CC50 in assay [2] is greater than 100 µM. The same molecule displayed a 50% inhibitory concentration (IC50) in assay [3] of 8.6 µM. In assay [4], the EC50 was 51.2 µM and the EC90 was greater than 100 µM.
On to `CC(C)C[C@@H]1NC(=O)[C@@H](NC(=O)OC(C)(C)C)CC2=NN=C(CNC(=O)CC[C@@H](C=O)NC1=O)O2`, for which the EC50 in assay [1] is greater than 100 µM. Further, the CC50 in assay [2] is greater than 100 µM. Moreover, the IC50 in assay [3] was greater than 100 µM. In assay [4], the EC50 was determined as 19.4 µM and the EC90 is greater than 100 µM.
On to `CC(C)C[C@@H]1NC(=O)[C@@H](NC(=O)OC(C)(C)C)CCC2=NN=C(CCNC(=O)CC[C@@H](C=O)NC1=O)O2`, for which, in assay [1], the EC50 was determined as 9.8 µM. Also, the CC50 in assay [2] was greater than 100 µM. This molecule had an IC50 in assay [3] of 15.3 µM. Also, in assay [4], the 50% effective concentration (EC50) was found to be 2.5 µM and the EC90 came out at 23.4 µM.

The values above are taken from ChEMBL document CHEMBL3785009, “Oxadiazole-Based Cell Permeable Macrocyclic Transition State Inhibitors of Norovirus 3CL Protease” (J Med Chem, 2016).
